Assay results: ChEMBL document CHEMBL3286388, “Discovery of potent anticancer agent HJC0416, an orally bioavailable small molecule inhibitor of signal transducer and activator of transcription 3 (STAT3)” (Eur J Med Chem, 2014)
Activity calls are given as the source filed them. The calls are words filed in the database; no cut-off is given here.

Experiments:
MDA-MB-231 [1] = test: Antiproliferative activity against ER-negative and triple-negative human MDA-MB-231 cells assessed as inhibition of cell proliferation after 72 hrs by MTS assay; assay type: functional, cell-based; conditions: MDA-MB-231, 72 h
Outline: (§1)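 Cells seeded at 2 × 10^3 per well, exposed to DMSO or 0.01–100 µM (0.01, 0.1, 1, 5, 10, 100) for 72 h. MTS added, OD 550 nm read after 1 h at 37 °C. Quadruplicate wells for each concentration; IC50 reported.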

MCF7 = test: Antiproliferative activity against ER-positive human MCF7 cells assessed as inhibition of cell proliferation after 72 hrs by MTS assay; assay type: functional, cell-based; conditions: MCF7, 72 h; outline: as §1
[2] = Antiproliferative activity against human PANC1 cells assessed as inhibition of cell proliferation after 72 hrs by MTS assay; assay type: functional, cell-based; conditions: PANC-1, 72 h; outline: as §1
ASPC1 = test: Antiproliferative activity against human AsPC1 cells assessed as inhibition of cell proliferation after 72 hrs by MTS assay; assay type: functional, cell-based; conditions: ASPC1, 72 h; outline: as §1
MDA-MB-231 [3] = test: Inhibition of STAT3 promoter activity in human MDA-MB-231 cells at 5 uM after 24 hrs by dual luciferase reporter assay; assay type: functional; conditions: MDA-MB-231, 24 h
Outline: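 MDA-MB-231 cells pretreated at 5 µM for 24 h, replated in RPMI-1640 with 10% FBS, and transfected 4 h later with pSTAT3-Luc plus renilla control (95:5, 0.5 µg DNA per well). Treated again for 24 h starting 5 h after transfection. RLU = firefly/renilla luciferase relative to DMSO control. Triplicate wells, at least 3 independent experiments.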

Mus musculus = test: Toxicity in nude mouse xenografted with triple-negative human MDA-MB-231 cells assessed as body weight loss at 100 mg/kg, po administered via gavage for five days per week; assay type: organism-based; design: dose 100 mg/kg, route oral; conditions: in vivo
Outline: (§2)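 Female nude mice, 6 weeks old, received 2.5 × 10^6 MDA-MB-231 cells in PBS into the 3rd mammary fat pad and were randomized (5–10 per group). Dosing began at 150 mm³ tumors for ip daily 10 mg/kg, or 110 mm³ for oral gavage 100 mg/kg five days per week. Vehicle was 50% DMSO/50% PEG. Body weight and tumor volume (0.5·L·W²) measured daily.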

MDA-MB-231 [4] = test: Decrease in STAT3 protein expression in human MDA-MB-231 cells at 1 to 10 uM after 12 hrs by western blot analysis; assay type: functional, cell-based
Outline: (§3)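 MDA-MB-231 cells treated for 12 h. Lysates (40 µg protein, BCA) run on 10% SDS-PAGE and transferred to nitrocellulose. Blocked in 5% milk/1% Tween 20 in TBS, probed for pSTAT3 Y705, STAT3, active caspase-3, cyclin D1 and β-actin, ECL detection.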

MDA-MB-231 [5] = test: Anticancer activity against human MDA-MB-231 cells assessed as cell growth inhibition, apoptosis and cellular morphological changes at 1 to 10 uM after 48 hrs by light microscopy; assay type: functional, cell-based
Outline: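 Exponentially growing MDA-MB-231 cells incubated with compound for 48 h; growth, apoptosis and morphology judged under light microscopy.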

MDA-MB-231 [6] = test: Downregulation of cyclin D1 protein expression in human MDA-MB-231 cells at 1 to 10 uM after 12 hrs by western blot analysis; assay type: functional, cell-based; outline: as §3
MDA-MB-231 [7] = test: Antitumor activity against triple-negative human MDA-MB-231 cells xenografted in nude mouse assessed as decrease in tumor volume at 100 mg/kg, po administered via gavage for five days per week; assay type: functional; conditions: MDA-MB-231, 120 h; outline: as §2
MDA-MB-231 [8] = test: Antitumor activity against triple-negative human MDA-MB-231 cells xenografted in nude mouse assessed as decrease in tumor volume at 10 mg/kg, ip administered daily; assay type: functional; conditions: MDA-MB-231, ip, route intraperitoneal; outline: as §2
MDA-MB-231 [9] = test: Induction of apoptosis in human MDA-MB-231 cells assessed as cleaved caspase-3 level at 1 to 10 uM after 12 hrs by western blot analysis; assay type: functional, cell-based; outline: as §3
[10] = molecular target: Signal transducer and activator of transcription 3 (Homo sapiens) (UniProt P40763); test: Inhibition of STAT3 phosphorylation at Tyr705 in human MDA-MB-231 cells at 1 to 10 uM after 12 hrs by western blot analysis; assay type: cell-based; outline: as §3
Sequence of Signal transducer and activator of transcription 3 (Homo sapiens) (P40763 whole entry): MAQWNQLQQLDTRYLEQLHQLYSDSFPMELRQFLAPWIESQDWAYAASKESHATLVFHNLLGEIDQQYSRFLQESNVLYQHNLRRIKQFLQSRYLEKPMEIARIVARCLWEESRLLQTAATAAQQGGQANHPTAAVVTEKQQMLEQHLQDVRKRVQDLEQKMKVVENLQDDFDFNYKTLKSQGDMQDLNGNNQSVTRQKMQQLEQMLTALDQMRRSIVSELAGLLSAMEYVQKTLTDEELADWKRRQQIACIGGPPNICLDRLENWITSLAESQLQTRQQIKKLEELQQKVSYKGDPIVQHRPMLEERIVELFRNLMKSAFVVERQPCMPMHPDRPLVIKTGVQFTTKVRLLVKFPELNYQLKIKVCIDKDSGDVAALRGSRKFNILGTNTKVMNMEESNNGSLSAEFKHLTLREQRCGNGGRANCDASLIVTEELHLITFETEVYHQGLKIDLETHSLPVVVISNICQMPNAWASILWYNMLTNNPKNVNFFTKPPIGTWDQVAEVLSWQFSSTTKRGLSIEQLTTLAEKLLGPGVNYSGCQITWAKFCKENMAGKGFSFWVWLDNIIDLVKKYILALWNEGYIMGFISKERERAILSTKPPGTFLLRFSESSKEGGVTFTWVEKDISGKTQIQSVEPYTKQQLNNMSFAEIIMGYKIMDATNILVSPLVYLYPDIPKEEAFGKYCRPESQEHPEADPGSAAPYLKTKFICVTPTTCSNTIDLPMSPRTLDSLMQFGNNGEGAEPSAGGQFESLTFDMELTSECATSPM

SMILES	IC50 (MDA-MB-231 [1]) [µM]	IC50 (MCF7) [µM]	IC50 [2] [µM]	IC50 (ASPC1) [µM]	inhibition at 5 µM (MDA-MB-231 [3]) [%]	Activity (Mus musculus)	inhibition (MDA-MB-231 [4])	Activity (MDA-MB-231 [5])	inhibition (MDA-MB-231 [6])	inhibition in vivo at 100 mg/kg (MDA-MB-231 [7]) [%]	inhibition in vivo at 10 mg/kg (MDA-MB-231 [8]) [%]	Activity (MDA-MB-231 [9])	inhibition [10]
NCCOc1ccc(Cl)cc1C(=O)Nc1ccc2c(c1)S(=O)(=O)C=C2	3.12	3.47	2.25	1.05	–	–	–	–	–	–	–	–	–
O=C(Nc1ccc2c(c1)S(=O)(=O)C=C2)c1cc(Cl)ccc1OC1CCNCC1	2.85	4.21	4.09	1.6	–	–	–	–	–	–	–	–	–
NCCCOc1ccc(Cl)cc1C(=O)Nc1ccc2c(c1)S(=O)(=O)C=C2	1.97	1.76	1.88	0.04	51	Non-toxic	Active	Active	Active	46	67	Active	Active
O=[N+]([O-])c1ccc2c(c1)S(=O)(=O)C=C2	2.89	3.6	3.77	1.32	39	–	Active	Active	–	–	–	–	Active
O=C(Nc1ccc2c(c1)S(=O)(=O)C=C2)c1cc(Cl)ccc1OCCN1CCOCC1	5.43	0.49	6.95	1.37	–	–	–	–	–	–	–	–	–
O=C(Nc1ccc2c(c1)S(=O)(=O)C=C2)c1cc(Cl)ccc1OCCN1CCCCC1	2.51	3.74	1.81	1.42	–	–	–	–	–	–	–	–	–
O=C(Nc1ccc2c(c1)S(=O)(=O)C=C2)c1cc(Cl)ccc1OCCN1CCNCC1	3.29	2.56	3.69	1.02	–	–	–	–	–	–	–	–	–
O=C(Nc1ccc2c(c1)S(=O)(=O)C=C2)c1cc(Cl)ccc1OCCBr	> 10	> 10	–	–	–	–	–	–	–	–	–	–	–
CN1CCC(Oc2ccc(Cl)cc2C(=O)Nc2ccc3c(c2)S(=O)(=O)C=C3)CC1	2.68	3.53	1.36	1.04	–	–	–	–	–	–	–	–	–
CN1CCN(CCOc2ccc(Cl)cc2C(=O)Nc2ccc3c(c2)S(=O)(=O)C=C3)CC1	2.86	4.08	3.01	1.07	–	–	–	–	–	–	–	–	–
CN(C)CCOc1ccc(Cl)cc1C(=O)Nc1ccc2c(c1)S(=O)(=O)C=C2	2.69	3.5	3.38	1.14	–	–	–	–	–	–	–	–	–
CNCCOc1ccc(Cl)cc1C(=O)Nc1ccc2c(c1)S(=O)(=O)C=C2	3.12	3.15	3.09	2.05	–	–	–	–	–	–	–	–	–
COC1CS(=O)(=O)c2cc(NC(=O)c3cc(Cl)ccc3O)ccc21 (configuration not stated)	7.05	6.07	8.39	8.46	–	–	–	–	–	–	–	–	–
O=C(Nc1ccc2c(c1)S(=O)(=O)C=C2)c1cc(Cl)ccc1OCCF	4.42	4	9.53	1.37	–	–	–	–	–	–	–	–	–
